PERK inh: block of dimerizer-induced PERK translation repression, primary screen, PERK inhibitor project, CHO PERK-DD cells, SEAP luminescence, HTS; CHO PERK-DD fusion, SEAP luminescence translation reporter; Eukaryotic translation initiation factor 2-alpha kinase 3 (Homo sapiens), Q9NZJ5; 220,000 compounds, 0.17% hits; AID 1416, 2008; inhibition, % at 5.6 µM;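 active means inhibition above the mean inhibition of all tested compounds plus 3 SD, set separately per screening campaign, cut at about 2.9% in these data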;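 further: PERK kinase domain activated by AP20187 dimerizer at 100 nM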
RanGTP-Imp inh: inhibitors of RanGTP-importin-beta interaction, primary screen, biochemical, FRET, CFP-Ran, YFP-importin-beta, homogeneous | cell-free CFP-Ran/YFP-importin-beta FRET ratio | AID 2216, 2009 | inhibition, % (no concentration beside the values) | 300,000 compounds, 1.1% hits;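 active means more than half of the replicate wells show a fall in the fluorescence ratio signal beyond about 16%, limit read from the data, passing the limit was not always enough; inconclusive means exactly half of the replicate wells pass the set limit; inactive means fewer than half of replicates pass the limit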
Runt-SMMHC FRET: inhibitors of RUNX1 Runt–CBFb-SMMHC binding, primary screen, biochemical, FRET, Cerulean-Runt, Venus-CBFb-SMMHC, uHTS. 220,000 compounds, 0.74% hits. inhibition, % at 20 µM. Cerulean-Runt/Venus-CBFb-SMMHC FRET ratio 530/480, 1 h;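 active means mean inhibition across duplicate retests at 20 µM reaching about 50%, limit read from the data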;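 further: inhibitors lower the FRET ratio by blocking Runt binding to CBFb-SMMHC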
Target sequence (Q01196 whole entry, looked up): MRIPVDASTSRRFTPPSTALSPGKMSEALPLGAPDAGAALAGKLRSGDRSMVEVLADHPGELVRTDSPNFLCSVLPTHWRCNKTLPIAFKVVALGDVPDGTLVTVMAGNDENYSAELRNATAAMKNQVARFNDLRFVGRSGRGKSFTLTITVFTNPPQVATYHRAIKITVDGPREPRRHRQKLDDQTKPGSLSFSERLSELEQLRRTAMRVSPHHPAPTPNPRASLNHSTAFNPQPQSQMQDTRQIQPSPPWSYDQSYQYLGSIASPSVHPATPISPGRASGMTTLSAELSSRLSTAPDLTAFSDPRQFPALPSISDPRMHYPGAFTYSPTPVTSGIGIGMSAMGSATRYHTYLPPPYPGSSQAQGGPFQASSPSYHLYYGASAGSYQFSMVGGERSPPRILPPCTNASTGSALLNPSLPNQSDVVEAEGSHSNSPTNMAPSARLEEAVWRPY
Target sequence (Q13951 whole entry, looked up): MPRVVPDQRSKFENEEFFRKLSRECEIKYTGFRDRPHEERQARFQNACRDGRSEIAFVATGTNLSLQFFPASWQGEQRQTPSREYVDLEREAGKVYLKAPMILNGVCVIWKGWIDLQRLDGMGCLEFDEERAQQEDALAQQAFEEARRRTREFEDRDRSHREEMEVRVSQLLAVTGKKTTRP
Runt-CBFb FRET: inhibitors of RUNX1 Runt–CBFb binding, primary screen, biochemical, FRET, Cerulean-Runt, Venus-CBFb, uHTS; Runt-related transcription factor 1 (Homo sapiens) + Core-binding factor subunit beta …; Cerulean-Runt/Venus-CBFb FRET ratio 530/480, 1 h; inhibition, % at 20 µM; 220,000 compounds, 0.46% hits; AID 1496, 2009;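 active means inhibition over about 50% at 20 µM in the single-dose screen, limit read from the data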
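Schedule: protein complex preformed 1 h, compound exposure 1 h, room temperature, dark; test system: Cerulean-labeled Runt domain protein; amount: 100 nM per protein; buffer or medium: Tris 50 mM pH 7.5, KCl, K2SO4, 0.01% BSA; read-out: loss of energy transfer signal; detection: FRET fluorescence; controls: 5 µM unlabeled CBFb as full-inhibition high control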
Hck-Nef inh: inhibitors of Nef-activated human Hck kinase, primary screen, biochemical, Z-Lyte FRET, 384-well, Hck-YEEI. Recombinant Hck-YEEI plus Nef, Z-Lyte FRET kinase assay. inhibition, % at 20 µM. 220,000 compounds, 0.68% hits. Tyrosine-protein kinase HCK (Homo sapiens), P08631;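 active means Hck-Nef kinase inhibition above about 50%, limit read from the data; inactive means inhibition below that limit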
eIF4E-4G inh: eIF4E–eIF4G protein interaction inhibitors, primary screen, biochemical, uHTS, TR-FRET, eIF4GI fragment. TR-FRET eIF4E-eIF4GI(517-606) binding, 2 h. inhibition, % at 21.7 µM. 220,000 compounds, 0.37% hits;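 active means inhibition above about 30%, limit read from the data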
Runt-CBFb TRFRET: inhibitors of RUNX1 Runt–CBFb binding, biochemical, TR-FRET | shares compounds with Runt-CBFb FRET | TR-FRET RUNX1 Runt domain-CBFb binding | inhibition, % at 20 µM | 480 compounds, 20% hits | AID 1502, 2009; in the data active means inhibition above about 40%
Large screens that a line does not name were inactive (follow-up assays come after a bar, where shown). Sampled rows, rich in hits. Any-hit rate of the full collection: about 2.2%.

CCC(C(=O)Nc1ncc(C)s1)c1ccccc1 (stereo not drawn)	none
CCN(CC)S(=O)(=O)c1cccc(S(=O)(=O)c2cccc(S(=O)(=O)N(CC)CC)c2)c1	none (no result: eIF4E-4G inh)
CC(C)C(=O)N(c1ccc2oc(=O)sc2c1)S(=O)(=O)c1ccccc1	Runt-SMMHC FRET 63, Runt-CBFb FRET 58 | Runt-CBFb TRFRET inactive
COC(=O)C1(c2ccccc2)NC(c2ccc(O)cc2)C2C(=O)N(c3ccc4c(c3)OCO4)C(=O)C21 (stereo not drawn)	none
CCc1nnc(NC(=O)CSc2nnc(-c3cccnc3)n2CC)s1	RanGTP-Imp inh inconclusive, Runt-CBFb FRET 77.1 | Runt-CBFb TRFRET inactive
N#Cc1c(N)n(-c2ccc(O)cc2)c2nc3ccccc3nc12	RanGTP-Imp inh inconclusive
Cn1cc(C(=O)NCc2ccc(F)cc2)cn1	none
CC(=O)NC(CC(=O)Nc1nc(-c2ccc(N(C)S(C)(=O)=O)cc2)cs1)c1ccccc1 (stereo not drawn)	none (no result: PERK inh, Runt-SMMHC FRET, Runt-CBFb FRET, Hck-Nef inh, eIF4E-4G inh)
CCOC(=O)N1CCN(C(=O)c2ccc3c(SCC(=O)O)c4c(nc3c2)CCCC4)CC1	none
Cc1ccc2cc3c(NS(=O)(=O)c4cccc5nonc45)nn(CC(C)C)c3nc2c1	none (no result: PERK inh, Runt-SMMHC FRET, Runt-CBFb FRET, Hck-Nef inh, eIF4E-4G inh)
Cc1cccc2cc(C(c3nnnn3Cc3ccccc3)N3CCN(c4ccccc4)CC3)c(=O)[nH]c12 (stereo not drawn)	Runt-CBFb FRET 51.2 | Runt-CBFb TRFRET inactive
COCCOC(=O)C1=C(C)NC2=C(C(=O)CC(C)(C)C2)C1c1cccnc1 (stereo not drawn)	Runt-SMMHC FRET 108.7, Runt-CBFb FRET 50.4 | Runt-CBFb TRFRET inactive
S=c1nccc(-c2ccc(Cl)cc2)[nH]1	Runt-CBFb FRET 55.7 | Runt-CBFb TRFRET 41.2
COc1ccc(C2CC(=O)N3CN(c4ccc(C)c(Cl)c4)CSC3=C2C#N)cc1 (stereo not drawn)	RanGTP-Imp inh inconclusive, Runt-CBFb FRET 88.3 | Runt-CBFb TRFRET inactive
Cc1ccc(/C=C2\SC(=S)N(Cc3ccccc3)C2=O)o1	none (no result: RanGTP-Imp inh)
COc1cc(C2CC(=O)N3CN(Cc4ccco4)CSC3=C2C#N)ccc1OCc1ccccc1 (stereo not drawn)	none
CCC1(C)Cc2c(sc3[nH]c(=O)[nH]c(=O)c23)CS1 (stereo not drawn)	Runt-CBFb FRET 57 (no result: Runt-SMMHC FRET) | Runt-CBFb TRFRET inactive
O=C(NCc1ccncc1)c1nnc(Cc2c(F)cccc2Cl)o1	RanGTP-Imp inh inconclusive
O=C(NCc1ccco1)c1cccnc1-c1nc2ccccc2s1	Runt-CBFb FRET 50.3 | Runt-CBFb TRFRET 40.2
CCC12OC(=N)C(C#N)(C1C)C(C#N)(C#N)C(c1ccccc1)O2 (stereo not drawn)	RanGTP-Imp inh 21, Runt-SMMHC FRET 88, Runt-CBFb FRET 58 | Runt-CBFb TRFRET 41
Cc1c(C(=O)N2CCCCC2)c(S(=O)(=O)NCc2ccc(F)cc2)c(C)n1C	none (no result: PERK inh, Runt-SMMHC FRET, Runt-CBFb FRET, Hck-Nef inh, eIF4E-4G inh)
CCCC(C)c1nnc(NC(=O)c2cc(C(=O)OC)cc([N+](=O)[O-])c2)s1 (stereo not drawn)	Runt-CBFb FRET 53 | Runt-CBFb TRFRET inactive
S=C(NCCCN1CCOCC1)NCCCN1CCOCC1	Runt-CBFb FRET 50.4 | Runt-CBFb TRFRET inactive
COc1ccc(C(=O)Oc2ccc3oc(=O)sc3c2)cc1	Runt-CBFb FRET 65 | Runt-CBFb TRFRET inactive
CC(C)C(=O)NC(Nc1cccc2cccnc12)C(Cl)(Cl)Cl (stereo not drawn)	Runt-CBFb FRET 78.8 | Runt-CBFb TRFRET 48.0
COc1ccc(NC(=O)N2CCN(C(=O)Nc3ccc(OC)cc3)CC2)cc1	none
CC1=C(C(=O)OCCOC(C)C)C(c2cccnc2)C2=C(CCCC2=O)N1 (stereo not drawn)	none
CC(=O)NCCC(=O)Nc1nc2c(ccc3ccccc32)s1	none (no result: PERK inh, Runt-SMMHC FRET, Runt-CBFb FRET, Hck-Nef inh, eIF4E-4G inh)
CCOc1ccc(CNC(=O)C2CCN(S(=O)(=O)c3ccc4c(c3)CCCC(=O)N4)CC2)cc1	none (no result: PERK inh, Runt-SMMHC FRET, Runt-CBFb FRET, Hck-Nef inh, eIF4E-4G inh)
CCOC(=O)C1=C(C)N(c2ccc(OC)cc2)C(=O)/C1=C\c1ccc(O)c(OCC)c1	Runt-CBFb FRET 65 | Runt-CBFb TRFRET inactive
CN1CCc2c(sc3c2C(=O)NC(c2cccc(OC(=O)c4cccs4)c2)N3)C1 (stereo not drawn)	RanGTP-Imp inh 139.6, Runt-SMMHC FRET 105.5, Runt-CBFb FRET 50.8 | Runt-CBFb TRFRET inactive
CCc1ccc(N2C(=O)C(Cl)=C(N3CCCCCC3)C2=O)cc1	none (no result: PERK inh, Runt-SMMHC FRET, Runt-CBFb FRET, Hck-Nef inh, eIF4E-4G inh)
Cc1cccc(-n2c(O)c(/C=N/NC(=O)c3ccccc3Cl)c3ccccc3c2=O)n1	none
Cc1cc(C(=O)O)ccc1-c1ccc(CO)o1	none
CCOC(=O)c1c(NC(=O)CC(C)C)sc(C(C)=O)c1C	none
Cc1nnc(SCC(=O)NC2CCCc3ccccc32)n1-c1ccccc1 (stereo not drawn)	none
N#Cc1c(NC(=S)NC(=O)c2ccccc2)sc2c1CCCC2	none
CC(C)Cn1c(N)c(C(=O)NCC2CCCO2)c2nc3ccccc3nc21 (stereo not drawn)	RanGTP-Imp inh 82.2, Runt-SMMHC FRET 57.7, Runt-CBFb FRET 52.1, Hck-Nef inh 53.2 | Runt-CBFb TRFRET inactive
COCCOC(=O)C(C#N)c1nc2ccccc2nc1N1CCN(Cc2ccccc2)CC1 (stereo not drawn)	Runt-SMMHC FRET 97, Runt-CBFb FRET 53 | Runt-CBFb TRFRET inactive
CCN1CCN(c2nc(C)nc3c2sc(=S)n3C)CC1	Runt-CBFb FRET 53.2 (no result: RanGTP-Imp inh) | Runt-CBFb TRFRET inactive
Cc1cccc(N2C(=O)C(Cl)=C(N3CCOCC3)C2=O)c1	Runt-CBFb FRET 51.4 | Runt-CBFb TRFRET inactive
CN1CCN(C(=S)C(=O)Nc2ccc(Br)cc2)CC1	Runt-CBFb FRET 54.9 | Runt-CBFb TRFRET inactive
Cc1ccc(CNC(=O)c2ccc(OCC(C)C)cc2)n1C	none (no result: PERK inh, Runt-SMMHC FRET, Runt-CBFb FRET, Hck-Nef inh, eIF4E-4G inh)
CN(C(=O)COc1ccc(Cl)cc1)C1(C)CCS(=O)(=O)C1 (stereo not drawn)	none (no result: PERK inh, Runt-SMMHC FRET, Runt-CBFb FRET, Hck-Nef inh, eIF4E-4G inh)
O=C(Oc1cc2oc(=O)c3c(c2cc1Cl)CCCC3)c1ccco1	Runt-SMMHC FRET 120.1, Runt-CBFb FRET 67.8, Hck-Nef inh 82.8 | Runt-CBFb TRFRET inactive
CCCCc1cc(=O)oc2c(CN(CC)CC)c(O)c(Cl)cc12	RanGTP-Imp inh inconclusive, Runt-SMMHC FRET 150.2, Runt-CBFb FRET 74.9, Hck-Nef inh 154.6 | Runt-CBFb TRFRET inactive
CN=C(Nc1cc(C)nn1CCC#N)c1ccc(F)cc1	none
COc1ccc(C2CC(=O)N3CN(c4ccccc4F)CSC3=C2C#N)cc1OC (stereo not drawn)	Runt-SMMHC FRET 87.4, Runt-CBFb FRET 51.8 | Runt-CBFb TRFRET inactive
